Published values pooled from the literature.
Target: Phosphatidylinositol 4,5-bisphosphate 3-kinase catalytic subunit gamma isoform (PIK3CG, Homo sapiens, UniProt P48736)

Cc1nn(C)cc1-c1nc2c(N3CCN(Cc4ccc(Cl)cc4)CC3)c(Cl)cnc2[nH]1 — remaining binding (binding, competition with immobilised ligand; 1 µM): 100%
Cn1cc(-c2cc(F)cc(N3CCn4c(cc5c4CCCC5)C3=O)c2CO)cc(Nc2ccc(N3CCN(C4COC4)CC3)cn2)c1=O — inhibition (enzyme activity, inhibitor; 0.1 µM): 5%
Cn1cncc1[C@](O)(COc1ccc(C#N)cc1-c1ccc(OC(F)(F)F)cc1)c1ccc(C#N)cc1 — remaining binding (cell-free assay, competition with immobilised ligand; 1 µM): 100%
COc1ncccc1-c1cnn2ccc(N3CCN(C(=O)OC(C)C)CC3)nc12 — remaining binding (binding, competition with immobilised ligand; 1 µM): 100%
C#Cc1n[nH]c2c(-c3cn([C@@H](C)c4ccccc4)c(=O)[nH]c3=O)cc(F)cc12 — inhibition (enzyme activity, inhibitor; 0.1 µM): 7.4%
Nc1ncc(-c2nc(N3CCOCC3)nc(N3CCOCC3)n2)c(C(F)F)n1 — remaining binding (binding, competition with immobilised ligand; 10 µM): 0%
Cn1cc(-c2cccc(N3CCc4c(sc5c4CC(C)(C)C5)C3=O)c2CO)cc(Nc2ccncn2)c1=O — inhibition (enzyme activity, inhibitor; 1 µM): -1%
N#CC1(c2ccccn2)CCN(Cc2cc(C(=O)O)c(=O)n3ccccc23)CC1 — remaining binding (cell-free assay, competition with immobilised ligand; 1 µM): 91%
C#Cc1n[nH]c2c(-c3cn([C@@H](C)c4ccccn4)c(=O)[nH]c3=O)cc(F)cc12 — inhibition (enzyme activity, inhibitor; 0.1 µM): 1.9%
